Test results published in ChEMBL document CHEMBL1177891, “Synthesis and bioassay of pyrrolyl oxazolines and thiazolines” (2010).
In brackets after ≈: the same amount, converted by molar mass.

Columns and labels:
Assay type in all cases: functional
[1] = Antioxidant activity assessed as increase in reducing power at 100 uM
Outline: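 Oyaizu method. Compound at 100 μM in methanol mixed with 0.2 M phosphate buffer pH 6.6 and 1% potassium ferricyanide, 50 °C for 20 min. 10% TCA added, then centrifuged 3000 rpm for 10 min. Upper layer mixed with water and 0.1% FeCl3; absorbance read at 700 nm.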

Curvularia lunata [2] = experiment: Antifungal activity against Curvularia lunata at 100 ug/disk after 48 hrs by disk diffusion method; settings: read-out: IZ
Outline: (§1)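 Fungi from NCIM on nutrient agar plates, pre-inoculated. 6 mm paper discs carrying 100 or 200 μg compound in DMSO applied. Plates incubated at 37 °C and inhibition zone diameter measured at 48 h. Ketoconazole control.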

Bacillus subtilis [3] = experiment: Antibacterial activity against Bacillus subtilis at 200 ug/disk after 24 hrs by disk diffusion method; settings: read-out: IZ
Outline: (§2)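 Agar disc diffusion on nutrient agar with NCIM bacteria. 6 mm sterile paper discs moistened with compound in DMSO (100 or 200 μg/disc) placed on pre-inoculated plates. Incubated at 37 °C; growth-inhibition zone diameter measured after 24 h. Chloramphenicol control.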

Aspergillus niger [4] = experiment: Antifungal activity against Aspergillus niger after 48 hrs by microdilution susceptibility assay
Outline: (§3)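 Fungal strains from NCIM. Microdilution: stocks at 800 μg/ml in DMSO, two-fold dilutions 400 down to 6.25 μg/ml, wells inoculated with fungal suspension, incubated 36 °C for 48 h. MIC read as lowest concentration without turbidity. Ketoconazole reference.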

Klebsiella pneumoniae [5] = experiment: Antibacterial activity against Klebsiella pneumoniae after 24 hrs by microdilution susceptibility assay
Outline: (§4)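 Bacterial strains from NCIM. Broth microdilution: stocks at 800 μg/ml in DMSO, two-fold dilutions 400, 200, 100 ... 6.25 μg/ml, wells inoculated with bacterial suspension, 36 °C for 24 h. MIC = lowest concentration with no turbidity (no visible growth). Chloramphenicol as reference.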

Fusarium solani [6] = experiment: Antifungal activity against Fusarium solani after 48 hrs by microdilution susceptibility assay; outline: as §3
Bacillus subtilis [7] = experiment: Antibacterial activity against Bacillus subtilis at 100 ug/disk after 24 hrs by disk diffusion method; settings: read-out: IZ; outline: as §2
Klebsiella pneumoniae [8] = experiment: Antibacterial activity against Klebsiella pneumoniae at 200 ug/disk after 24 hrs by disk diffusion method; settings: read-out: IZ; outline: as §2
Fusarium solani [9] = experiment: Antifungal activity against Fusarium solani at 100 ug/disk after 48 hrs by disk diffusion method; settings: read-out: IZ; outline: as §1
Proteus vulgaris [10] = experiment: Antibacterial activity against Proteus vulgaris after 24 hrs by microdilution susceptibility assay; outline: as §4
[11] = tested on: Radical scavenging activity; experiment: Antioxidant activity assessed as DPPH radical scavenging activity at 100 uM
Outline: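 Compound (100 μM) added to 100 μM DPPH in dioxane/ethanol. Kept at ambient temperature 20 min, then absorbance read at 517 nm. Percent DPPH scavenging taken from difference between test and control.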

Curvularia lunata [12] = experiment: Antifungal activity against Curvularia lunata after 48 hrs by microdilution susceptibility assay; outline: as §3
Staphylococcus aureus [13] = experiment: Antibacterial activity against Staphylococcus aureus after 24 hrs by microdilution susceptibility assay; outline: as §4
Curvularia lunata [14] = experiment: Antifungal activity against […] lunata at 200 ug/disk after 48 hrs by disk diffusion method; settings: read-out: IZ; outline: as §1
Aspergillus niger [15] = experiment: Antifungal activity against Aspergillus niger at 200 ug/disk after 48 hrs by disk diffusion method; settings: read-out: IZ; outline: as §1
Klebsiella pneumoniae [16] = experiment: Antibacterial activity against Klebsiella pneumoniae at 100 ug/disk after 24 hrs by disk diffusion method; settings: read-out: IZ; outline: as §2
Staphylococcus aureus [17] = experiment: Antibacterial activity against Staphylococcus aureus at 200 ug/disk after 24 hrs by disk diffusion method; settings: read-out: IZ; outline: as §2
Proteus vulgaris [18] = experiment: Antibacterial activity against Proteus vulgaris at 200 ug/disk after 24 hrs by disk diffusion method; settings: read-out: IZ; outline: as §2
Staphylococcus aureus [19] = experiment: Antibacterial activity against Staphylococcus aureus at 100 ug/disk after 24 hrs by disk diffusion method; settings: read-out: IZ; outline: as §2
Aspergillus niger [20] = experiment: Antifungal activity against Aspergillus niger at 100 ug/disk after 48 hrs by disk diffusion method; settings: read-out: IZ; outline: as §1
Proteus vulgaris [21] = experiment: Antibacterial activity against Proteus vulgaris at 100 ug/disk after 24 hrs by disk diffusion method; settings: read-out: IZ; outline: as §2
[22] = Antioxidant activity assessed as inhibition of nitric oxide production at 100 uM
Outline: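 Sodium nitroprusside ([…]) in phosphate buffer pH 7.4 incubated with 100 μM compound (dioxane/methanol) at 25 °C for 120 min; solvent-only control. Aliquots mixed 1:1 with Griess reagent (1% sulfanilamide, 0.1% N-naphthylethylenediamine, 2% phosphoric acid). Absorbance at 546 nm, triplicate.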

Fusarium solani [23] = experiment: Antifungal activity against Fusarium solani at 200 ug/disk after 48 hrs by disk diffusion method; settings: read-out: IZ; outline: as §1
Bacillus subtilis [24] = experiment: Antibacterial activity against Bacillus subtilis after 24 hrs by microdilution susceptibility assay; outline: as §4

Row | Compound | inhibition [1] [%] | zone of inhibition at 100 µg/disc (Curvularia lunata [2]) [mm] | zone of inhibition at 200 µg/disc (Bacillus subtilis [3]) [mm] | MIC (Aspergillus niger [4]) [µg/mL] | MIC (Klebsiella pneumoniae [5]) [µg/mL] | MIC (Fusarium solani [6]) [µg/mL] | zone of inhibition at 100 µg/disc (Bacillus subtilis [7]) [mm] | zone of inhibition at 200 µg/disc (Klebsiella pneumoniae [8]) [mm] | zone of inhibition at 100 µg/disc (Fusarium solani [9]) [mm] | MIC (Proteus vulgaris [10]) [µg/mL] | inhibition [11] [%] | MIC (Curvularia lunata [12]) [µg/mL] | MIC (Staphylococcus aureus [13]) [µg/mL] | zone of inhibition at 200 µg/disc (Curvularia lunata [14]) [mm] | zone of inhibition at 200 µg/disc (Aspergillus niger [15]) [mm] | zone of inhibition at 100 µg/disc (Klebsiella pneumoniae [16]) [mm] | zone of inhibition at 200 µg/disc (Staphylococcus aureus [17]) [mm] | zone of inhibition at 200 µg/disc (Proteus vulgaris [18]) [mm] | zone of inhibition at 100 µg/disc (Staphylococcus aureus [19]) [mm] | zone of inhibition at 100 µg/disc (Aspergillus niger [20]) [mm] | other results
1 | O=S(=O)(CC1=NCCS1)c1c[nH]cc1S(=O)(=O)c1ccc(Cl)cc1 | 40.4 | 36 | 35 | 25 (≈ 61.7 µM) | 50 (≈ 123 µM) | 50 (≈ 123 µM) | 33 | 29 | 35 | 50 (≈ 123 µM) | 40.5 | 12.5 (≈ 30.9 µM) | 25 (≈ 61.7 µM) | 41 | 38 | 27 | 34 | 30 | 32 | 34 | zone of inhibition at 100 µg/disc (Proteus vulgaris [21]): 29 mm; inhibition [22]: 41.4%; zone of inhibition at 200 µg/disc (Fusarium solani [23]): 38 mm; MIC (Bacillus subtilis [24]): 12.5 µg/mL (≈ 30.9 µM)
2 | O=S(=O)(CC1=NCCS1)c1c[nH]cc1S(=O)(=O)c1ccccc1 | 32.4 | 32 | 32 | 100 (≈ 270 µM) | 100 (≈ 270 µM) | 100 (≈ 270 µM) | 30 | 25 | 34 | 100 (≈ 270 µM) | 33.8 | 100 (≈ 270 µM) | 100 (≈ 270 µM) | 35 | 33 | 23 | 30 | 28 | 29 | 30 | zone of inhibition at 100 µg/disc (Proteus vulgaris [21]): 24 mm; inhibition [22]: 34.6%; zone of inhibition at 200 µg/disc (Fusarium solani [23]): 37 mm; MIC (Bacillus subtilis [24]): 50 µg/mL (≈ 135 µM)
